Drawing on ChEMBL document CHEMBL1146501, “Microbial transformation of isosteviol and inhibitory effects on Epstein-Barr virus activation of the transformation products” (J Nat Prod, 2004), this text covers Activity and viability for eight compounds.

Common to all, as to assay type: cell-based
The test system of series [1] is Raji. Put plainly: Inhibition of 12-O-tetradecanoylphorbol-13-acetate-induced EBV-early antigen activation in human Raji cells assessed as EA activation at 100 molar ratio after 48 hrs relative to TPA. The conditions noted are these: human gammaherpesvirus 4. On the set-up: scale not given: the % may be the effect or the level left. The gist of the method: (§1)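 EBV genome-carrying nonproducer Raji lymphoblastoid cells grown in 10% FBS RPMI 1640. Cells were incubated at 37 °C for 48 h with n-butyric acid (4 mM) and TPA (32 pmol, 20 ng/mL) in DMSO, plus test compound in DMSO. Smears were stained with EA-positive nasopharyngeal carcinoma patient sera and read by indirect immunofluorescence, counting ≥500 cells per assay, run twice. Average EA induction is expressed relative to butyrate+TPA control.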

In series [2] the test system is Raji. Put plainly: Inhibition of 12-O-tetradecanoylphorbol-13-acetate-induced EBV-early antigen activation in human Raji cells assessed as EA activation at 1000 molar ratio after 48 hrs relative to TPA. On the set-up: scale not given: the % may be the effect or the level left. The conditions noted are these: human gammaherpesvirus 4. The gist of the method:
as §1

In series [3] the test system is Raji. The experiment in a line: Inhibition of 12-O-tetradecanoylphorbol-13-acetate-induced EBV-early antigen activation in human Raji cells assessed as EA activation at 500 molar ratio after 48 hrs relative to TPA. On the set-up: scale not given: the % may be the effect or the level left. Particulars: human gammaherpesvirus 4. The gist of the method:
as §1

The subject of series [4] is Raji. The experiment in a line: Inhibition of 12-O-tetradecanoylphorbol-13-acetate-induced EBV-early antigen activation in human Raji cells assessed as EA activation at 10 molar ratio after 48 hrs relative to TPA. On the set-up: scale not given: the % may be the effect or the level left. The conditions noted are these: human gammaherpesvirus 4. In outline: as §1
A short description of series [5]: Cytotoxicity against human Raji cells assessed as cell viability at 1000 molar ratio by trypan blue assay. Particulars: read-out: Activity.

For `C=C1C[C@@]23CC[C@H]4[C@@](C)(CCC[C@@]4(C)C(=O)O[C@@H]4O[C@H](CO)[C@@H](O)[C@H](O)[C@H]4O)[C@@H]2CC[C@]1(O[C@@H]1O[C@H](CO)[C@@H](O)[C@H](O)[C@H]1O[C@@H]1O[C@H](CO)[C@@H](O)[C@H](O)[C@H]1O)C3` [STEVIOSIDE], the Activity in series [1] is 78.9%; in series [2], 12.5%; in series [3], 46.2%; in series [4], 100%. The viability at 1000 molar ratio in series [5] was 60%.

`C[C@@]12CCC[C@@](C)(C(=O)O)[C@H]1CC[C@@]13CC(=O)[C@@](CO)(CC[C@H]12)C3`: the Activity was 77% in series [1], 8.2% in series [2], 42.6% in series [3] and 95.7% in series [4]. Moreover, in series [5], the viability at 1000 molar ratio amounted to 60%.

`C[C@@]12CCC[C@@](C)(C(=O)O)[C@H]1CC[C@]13CC(=O)[C@](C)(C1)[C@H](O)C[C@H]32`: the Activity in series [1] was 75.1%; in series [2] it was 5.7%; in series [3] it was 40%; in series [4], 93.2%. Also, the viability at 1000 molar ratio in series [5] was found to be 60%.

On to `CC1=C(/C=C/C(C)=C/C=C/C(C)=C/C=C/C=C(C)/C=C/C=C(C)/C=C/C2=C(C)CCCC2(C)C)C(C)(C)CCC1`, for which the Activity in series [2] amounted to 8.6%; in series [4] it was 100%.

On to `C[C@@]12CC[C@@H]3[C@@](CC[C@H]4[C@@]3(C)CCC[C@@]4(C)C(=O)O)(CC1=O)C2` [ISOSTEVIOL], for which the Activity is 80% in series [1], 12.3% in series [2], 46.7% in series [3] and 98.8% in series [4]. For the same compound, the viability at 1000 molar ratio in series [5] is 60%.

Take `C[C@@]12CC[C@@H]3[C@@](CC1=O)(C2)C(=O)C[C@H]1[C@@]3(C)CCC[C@@]1(C)C(=O)O`: the Activity turned out to be 72.3% in series [1], 7.4% in series [2], 35.1% in series [3] and 94.5% in series [4]. In series [5], the viability at 1000 molar ratio came to 60%.

On to `C[C@@]12C[C@H](O)[C@@H]3[C@@](CC[C@H]4[C@@]3(C)CCC[C@@]4(C)C(=O)O)(CC1=O)C2`, for which the Activity in series [1] was 74.1%; in series [2], 4%; in series [3] it was 39.8%; in series [4], 91%. The viability at 1000 molar ratio in series [5] turned out to be 60%.

As to `C[C@@]12CC[C@H]3[C@]4(C)CCC[C@@](C)(C(=O)O)[C@H]4C[C@H](O)[C@]3(CC1=O)C2`, the Activity stood at 76.3% in series [1], 6.9% in series [2], 41.7% in series [3] and 94.6% in series [4]. Also, the viability at 1000 molar ratio in series [5] was 60%.
